The record followed here is ChEMBL document CHEMBL1828615, “Synthesis of a series of 3,4-methanoarginines as side-chain conformationally restricted analogues of arginine” (Bioorg Med Chem, 2011).

Experiment [1] concerns the target Nitric oxide synthase 1 (Rattus norvegicus) (UniProt P29476). In words: Inhibition of rat nNOS assessed as nitric oxide-mediated oxidation of haemoglobin-A0 at 300 uM using L-arginine by haemoglobin capture assay. In outline:
(§1)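 For eNOS (bovine) and nNOS (rat), inhibition was tested as the effect of compound on L-arginine turnover, by hemoglobin capture at 30 °C. Buffer was 100 mM HEPES (pH 7.5) with 1.0 mM CaCl₂, 600 unit/mL calmodulin, NADPH, 0.125 mg/mL ferrous hemoglobin-A₀ and H₄B. Reactions were started with enzyme, and hemoglobin-A₀ oxidation was read at 401 nm.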

In experiment [2] the target is T1, Nitric oxide synthase, inducible (Mus musculus) (UniProt P29477).
T1 sequence (whole entry): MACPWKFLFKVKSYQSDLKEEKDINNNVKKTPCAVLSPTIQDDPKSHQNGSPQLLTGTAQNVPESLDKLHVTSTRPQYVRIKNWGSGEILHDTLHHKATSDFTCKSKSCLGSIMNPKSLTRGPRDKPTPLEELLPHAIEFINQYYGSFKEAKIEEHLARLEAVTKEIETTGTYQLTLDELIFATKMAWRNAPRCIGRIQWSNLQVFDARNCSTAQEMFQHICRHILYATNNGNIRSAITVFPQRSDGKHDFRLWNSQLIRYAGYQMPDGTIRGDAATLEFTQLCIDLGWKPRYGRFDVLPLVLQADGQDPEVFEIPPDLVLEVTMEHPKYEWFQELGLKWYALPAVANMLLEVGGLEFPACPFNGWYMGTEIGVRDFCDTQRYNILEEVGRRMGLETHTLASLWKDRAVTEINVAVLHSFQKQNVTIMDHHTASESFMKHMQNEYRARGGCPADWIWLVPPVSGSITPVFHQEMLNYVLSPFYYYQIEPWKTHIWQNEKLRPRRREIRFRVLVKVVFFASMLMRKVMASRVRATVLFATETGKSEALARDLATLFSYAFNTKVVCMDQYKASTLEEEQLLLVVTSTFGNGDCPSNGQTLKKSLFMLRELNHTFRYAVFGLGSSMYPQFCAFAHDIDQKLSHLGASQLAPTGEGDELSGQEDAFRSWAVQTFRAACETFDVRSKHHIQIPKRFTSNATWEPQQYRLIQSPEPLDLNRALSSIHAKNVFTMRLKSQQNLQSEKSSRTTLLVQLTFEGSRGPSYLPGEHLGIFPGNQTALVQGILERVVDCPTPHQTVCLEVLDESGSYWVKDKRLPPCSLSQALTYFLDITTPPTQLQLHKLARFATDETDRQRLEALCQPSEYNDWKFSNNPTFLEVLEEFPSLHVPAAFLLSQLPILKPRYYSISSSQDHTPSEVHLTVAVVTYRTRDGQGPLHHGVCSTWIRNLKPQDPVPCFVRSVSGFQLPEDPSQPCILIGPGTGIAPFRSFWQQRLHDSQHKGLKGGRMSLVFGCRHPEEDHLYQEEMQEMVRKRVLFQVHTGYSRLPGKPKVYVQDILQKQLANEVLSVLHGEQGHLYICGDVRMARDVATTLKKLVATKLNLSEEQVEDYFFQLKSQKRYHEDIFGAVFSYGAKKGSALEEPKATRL
The experiment is described as follows: Inhibition of mouse iNOS assessed as nitric oxide-mediated oxidation of haemoglobin-A0 at 300 uM using L-arginine by haemoglobin capture assay. In outline: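 Murine iNOS inhibition was measured against L-arginine as substrate in a hemoglobin capture assay at 30 °C, without calcium or calmodulin. The mix held NADPH, 0.125 mg/mL ferrous hemoglobin-A₀ and H₄B in 100 mM HEPES (pH 7.5). Enzyme addition initiated the reaction, and NO-mediated oxidation was monitored at 401 nm.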

The target of experiment [3] is T2, Nitric oxide synthase 3 (Bos taurus) (UniProt P29473).
T2 sequence (whole entry): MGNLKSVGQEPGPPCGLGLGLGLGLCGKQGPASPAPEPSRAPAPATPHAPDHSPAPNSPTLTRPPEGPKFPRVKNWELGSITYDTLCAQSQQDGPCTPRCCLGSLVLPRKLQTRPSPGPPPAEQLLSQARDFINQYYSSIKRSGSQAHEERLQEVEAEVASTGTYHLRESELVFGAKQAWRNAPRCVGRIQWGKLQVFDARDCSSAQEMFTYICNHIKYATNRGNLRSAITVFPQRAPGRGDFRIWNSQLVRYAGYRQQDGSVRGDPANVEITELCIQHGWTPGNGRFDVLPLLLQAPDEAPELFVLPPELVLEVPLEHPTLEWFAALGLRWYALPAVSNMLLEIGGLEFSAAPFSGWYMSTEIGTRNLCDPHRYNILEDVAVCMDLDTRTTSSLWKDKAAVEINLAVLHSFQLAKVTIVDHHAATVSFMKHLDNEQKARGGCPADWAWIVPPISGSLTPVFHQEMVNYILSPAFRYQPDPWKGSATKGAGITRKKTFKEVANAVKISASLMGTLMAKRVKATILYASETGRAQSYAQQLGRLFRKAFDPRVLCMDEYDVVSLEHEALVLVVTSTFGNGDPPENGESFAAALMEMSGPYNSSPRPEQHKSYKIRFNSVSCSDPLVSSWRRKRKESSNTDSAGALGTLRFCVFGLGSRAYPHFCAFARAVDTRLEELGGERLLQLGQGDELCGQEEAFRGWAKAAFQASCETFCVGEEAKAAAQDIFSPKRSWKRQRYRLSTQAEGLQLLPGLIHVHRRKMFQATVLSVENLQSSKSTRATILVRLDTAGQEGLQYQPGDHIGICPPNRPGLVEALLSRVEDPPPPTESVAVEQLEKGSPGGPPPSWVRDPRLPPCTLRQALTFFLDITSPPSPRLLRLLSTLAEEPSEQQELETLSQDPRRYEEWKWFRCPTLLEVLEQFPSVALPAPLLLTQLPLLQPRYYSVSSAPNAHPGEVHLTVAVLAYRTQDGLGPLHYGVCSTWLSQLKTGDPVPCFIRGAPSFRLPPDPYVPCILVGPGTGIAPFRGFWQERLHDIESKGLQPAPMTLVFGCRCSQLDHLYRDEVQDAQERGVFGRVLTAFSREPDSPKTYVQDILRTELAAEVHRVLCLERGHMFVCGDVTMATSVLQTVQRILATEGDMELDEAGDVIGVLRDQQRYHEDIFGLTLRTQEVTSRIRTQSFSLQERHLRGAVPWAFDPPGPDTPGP
In words: Inhibition of bovine eNOS assessed as nitric oxide-mediated oxidation of haemoglobin-A0 at 300 uM using L-arginine by haemoglobin capture assay. In outline: as §1

Experiment [4] can be described thus: Selectivity ratio of km rat nNOS to km mouse iNOS by Michaelis-Menten equation analysis.
Experiment [5] in a line: Selectivity ratio of km for bovine eNOS to km for mouse iNOS by Michaelis-Menten equation analysis.

What is called inhibition is the percentage by which the read-out fell short of the control.

Sequence of Nitric oxide synthase 1 (Rattus norvegicus) (P29476 whole entry): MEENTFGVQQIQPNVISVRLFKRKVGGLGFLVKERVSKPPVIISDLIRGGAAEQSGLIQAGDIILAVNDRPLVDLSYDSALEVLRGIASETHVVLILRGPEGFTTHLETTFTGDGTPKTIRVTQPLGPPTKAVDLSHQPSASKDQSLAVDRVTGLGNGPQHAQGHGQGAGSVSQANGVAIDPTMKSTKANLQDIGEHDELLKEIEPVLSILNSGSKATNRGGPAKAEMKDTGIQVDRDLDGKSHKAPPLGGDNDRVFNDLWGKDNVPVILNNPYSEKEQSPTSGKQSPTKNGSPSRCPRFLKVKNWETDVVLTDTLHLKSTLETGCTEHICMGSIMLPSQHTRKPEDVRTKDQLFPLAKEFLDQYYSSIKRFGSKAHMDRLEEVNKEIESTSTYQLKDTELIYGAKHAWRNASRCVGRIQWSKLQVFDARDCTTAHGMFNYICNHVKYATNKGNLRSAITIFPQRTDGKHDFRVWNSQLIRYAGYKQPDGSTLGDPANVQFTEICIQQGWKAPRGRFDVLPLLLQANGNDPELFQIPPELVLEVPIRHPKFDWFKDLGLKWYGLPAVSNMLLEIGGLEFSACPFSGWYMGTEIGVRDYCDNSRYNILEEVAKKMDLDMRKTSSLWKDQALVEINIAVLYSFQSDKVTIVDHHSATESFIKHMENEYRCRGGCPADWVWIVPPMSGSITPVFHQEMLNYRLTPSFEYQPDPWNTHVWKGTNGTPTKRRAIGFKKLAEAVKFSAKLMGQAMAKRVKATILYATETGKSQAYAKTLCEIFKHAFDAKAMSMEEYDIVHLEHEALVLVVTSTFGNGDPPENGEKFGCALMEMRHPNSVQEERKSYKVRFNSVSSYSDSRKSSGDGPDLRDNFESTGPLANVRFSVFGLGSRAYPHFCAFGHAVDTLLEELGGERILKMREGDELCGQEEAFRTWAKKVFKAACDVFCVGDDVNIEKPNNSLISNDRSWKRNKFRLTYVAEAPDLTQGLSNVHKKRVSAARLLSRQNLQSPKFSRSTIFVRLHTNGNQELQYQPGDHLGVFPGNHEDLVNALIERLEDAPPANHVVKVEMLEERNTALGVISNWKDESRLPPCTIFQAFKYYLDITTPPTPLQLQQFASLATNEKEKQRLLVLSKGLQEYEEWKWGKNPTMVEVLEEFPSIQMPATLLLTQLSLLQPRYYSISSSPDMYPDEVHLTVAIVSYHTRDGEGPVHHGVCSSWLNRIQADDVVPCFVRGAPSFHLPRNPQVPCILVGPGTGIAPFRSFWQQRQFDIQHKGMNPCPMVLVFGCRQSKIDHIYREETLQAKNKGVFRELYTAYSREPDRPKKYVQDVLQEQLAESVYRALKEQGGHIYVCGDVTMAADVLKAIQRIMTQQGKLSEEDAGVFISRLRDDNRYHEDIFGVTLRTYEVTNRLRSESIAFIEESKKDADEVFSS

Regarding `N=C(N)NC[C@@H]1C[C@H]1[C@H](N)C(=O)O`, the values for the inhibition in experiment [1], in experiment [2] and in experiment [3] were 16%, 26% and 45%, respectively.
Consider `N=C(N)NCCC[C@H](N)C(=O)O`, for which the Ratio in experiment [4] was 3.5; in experiment [5], 8.6.
For the compound `N=C(N)NC[C@@H]1C[C@H]1[C@@H](N)C(=O)O`, the inhibition in experiment [1] was 13%; in experiment [2], 19%; in experiment [3], 4%.
For the compound `N=C(N)NC[C@@H]1C[C@@H]1[C@@H](N)C(=O)O`, the inhibition came to 10% in experiment [1], 24% in experiment [2] and 4% in experiment [3].
On the same counts, the results for `N=C(N)NC[C@H]1C[C@H]1[C@@H](N)C(=O)O` are 30%, 14% and 27%.
As to `N=C(N)NC[C@H]1C[C@H]1[C@H](N)C(=O)O`, the results for the Ratio in experiment [4] and in experiment [5] were 2.3 and 3.6, respectively.
With `N=C(N)NC[C@H]1C[C@@H]1[C@@H](N)C(=O)O`, the values for the inhibition in experiment [1], in experiment [2] and in experiment [3] were 5%, 19% and 23%, respectively.
In the case of `N=C(N)NC[C@@H]1C[C@@H]1[C@H](N)C(=O)O`, the inhibition in experiment [1] is 30%; in experiment [2], 22%; in experiment [3] it was 16%.
For the compound `N=C(N)NC[C@H]1C[C@@H]1[C@H](N)C(=O)O`, the Ratio in experiment [4] worked out at 2.6; in experiment [5], 5.6.
